# Source: ChEMBL document CHEMBL4396920, “DL5050, a Selective Agonist for the Human Constitutive Androstane Receptor” (ACS Med Chem Lett, 2019)
# How the values were obtained:
# [1] = target: T1, Nuclear receptor subfamily 1 group I member 3 (Homo sapiens, UniProt Q14994); assay: Agonist activity at human CAR in human primary hepatocytes assessed as increase in CYP2B6 gene expression incubated for 24 hrs by RT-PCR analysis; assay type: cell-based
# T1 sequence (Q14994 whole entry): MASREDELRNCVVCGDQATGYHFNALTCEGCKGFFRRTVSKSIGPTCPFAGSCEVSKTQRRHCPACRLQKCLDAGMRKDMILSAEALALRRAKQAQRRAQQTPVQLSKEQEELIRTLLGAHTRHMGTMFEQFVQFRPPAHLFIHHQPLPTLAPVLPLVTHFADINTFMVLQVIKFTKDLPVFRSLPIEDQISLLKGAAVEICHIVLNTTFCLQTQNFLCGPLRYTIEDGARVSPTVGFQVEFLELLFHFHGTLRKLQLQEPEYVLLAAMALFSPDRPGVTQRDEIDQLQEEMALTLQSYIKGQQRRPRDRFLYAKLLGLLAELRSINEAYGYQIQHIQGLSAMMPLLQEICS
# In short: (§1)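 Hepatocytes from human liver donor HL-#151, treated with test compound at 0.5, 1 and 5 μM or vehicle; CITCO (0.5–5 μM), PB (1 mM) and RIF (10 μM) as references. CYP2B6 and CYP3A4 mRNA measured by RT-PCR and normalized to vehicle control. Mean ± SD of three independent experiments.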
# [2] = tested on: HepG2; assay: Cytotoxicity against human HepG2 cells harbouring CYP2B6-hCAR gene assessed as cell viability at 92 uM incubated for 24 hrs by cell titer-Glo cell viability assay; assay type: ADME, cell-based; conditions: hepg2, 24 h
# [3] = target: T1, Nuclear receptor subfamily 1 group I member 3; assay: Agonist activity at human CAR in human primary hepatocytes assessed as slight increase in CYP2B6 level at 0.5 to 5 uM incubated for 72 hrs by Western blot analysis; assay type: cell-based
# In short: (§2)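 Hepatocytes from liver donor #151, given the same treatments as the mRNA study. CYP2B6 and CYP3A4 protein detected by immunoblotting; representative blots.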
# [4] = target: T2, Nuclear receptor subfamily 1 group I member 2 (Homo sapiens, UniProt O75469); assay: Agonist activity at human PXR transfected in human HepG2 cells cotransfected with CYP3A4 incubated for 23 hrs by luciferase reporter gene assay; assay type: cell-based
# T2 sequence (O75469 whole entry): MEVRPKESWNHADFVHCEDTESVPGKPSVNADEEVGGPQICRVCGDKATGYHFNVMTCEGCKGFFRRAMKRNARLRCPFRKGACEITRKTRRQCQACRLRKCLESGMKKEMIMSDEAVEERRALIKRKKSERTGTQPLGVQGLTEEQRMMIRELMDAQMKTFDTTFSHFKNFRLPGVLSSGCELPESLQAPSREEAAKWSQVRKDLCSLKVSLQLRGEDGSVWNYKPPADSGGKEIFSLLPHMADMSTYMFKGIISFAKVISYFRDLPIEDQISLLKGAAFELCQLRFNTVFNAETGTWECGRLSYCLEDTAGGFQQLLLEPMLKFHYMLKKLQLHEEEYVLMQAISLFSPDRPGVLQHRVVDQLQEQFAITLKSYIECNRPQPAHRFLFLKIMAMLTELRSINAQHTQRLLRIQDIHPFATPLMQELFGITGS
# [5] = target: T2, Nuclear receptor subfamily 1 group I member 2; assay: Agonist activity at human PXR in human primary hepatocytes assessed as slight increase in CYP3A4 gene expression at 0.5 to 5 uM incubated for 24 hrs by RT-PCR analysis; assay type: cell-based; in short: as §1
# [6] = target: T1, Nuclear receptor subfamily 1 group I member 3; assay: Agonist activity at human CAR transfected in human HepG2 cells cotransfected with CYP2B6 incubated for 23 hrs by luciferase reported gene assay; assay type: cell-based
# In short: (§3)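 qHTS luciferase reporter assay in a double-stable HepG2-CYP2B6-hCAR line. EC50 and Emax (fold luciferase signal over vehicle/basal) derived by nonlinear regression; Emax/EC50 ratio computed from these. Mean ± SEM of at least three independent experiments in quadruplicate.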
# [7] = target: T1, Nuclear receptor subfamily 1 group I member 3; assay: Ratio of Emax to EC50 for agonist activity at human CAR transfected in human HepG2 cells cotransfected with CYP2B6 by luciferase reporter gene assay; assay type: cell-based; in short: as §3
# [8] = target: T2, Nuclear receptor subfamily 1 group I member 2; assay: Ratio of Emax to EC50 for agonist activity at human PXR transfected in human HepG2 cells cotransfected with CYP3A4 by luciferase reporter gene assay; assay type: cell-based
# [9] = tested on: HepG2; assay: Cytotoxicity against human HepG2 cells harbouring CYP2B6-hCAR gene assessed as reduction in cell viability at >10 uM incubated for 24 hrs by cell titer-Glo cell viability assay; assay type: ADME, cell-based; conditions: hepg2, 24 h
# [10] = target: T2, Nuclear receptor subfamily 1 group I member 2; assay: Agonist activity at human PXR in human primary hepatocytes assessed as slight increase in CYP3A4 level at 0.5 to 5 uM incubated for 72 hrs by Western blot analysis; assay type: cell-based; in short: as §2
# [11] = target: T1, Nuclear receptor subfamily 1 group I member 3; assay: Agonist activity at human CAR in human primary hepatocytes assessed as increase in CYP2B6 level incubated for 72 hrs by Western blot analysis; assay type: cell-based; in short: as §2
# [12] = target: T1, Nuclear receptor subfamily 1 group I member 3; assay: Agonist activity at human CAR in human primary hepatocytes assessed as increase in CYP2B6 gene expression at 0.5 to 5 uM incubated for 24 hrs by RT-PCR analysis; assay type: cell-based; in short: as §1
# [13] = target: T1, Nuclear receptor subfamily 1 group I member 3; assay: Agonist activity at human CAR in human primary hepatocytes assessed as increase in CYP2B6 gene expression at 1 mM incubated for 24 hrs by RT-PCR analysis; assay type: cell-based; conditions: 1000 µM
# In short: (§4)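 Human primary hepatocytes from liver donor HL-#151 were treated with compound at 0.5, 1 or 5 μM, phenobarbital (1 mM), rifampicin (10 μM) or vehicle. CYP2B6 and CYP3A4 mRNA was measured by RT-PCR and normalized against vehicle control. Results are mean ± SD of three independent experiments.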
# [14] = target: T2, Nuclear receptor subfamily 1 group I member 2; assay: Agonist activity at human PXR in human primary hepatocytes assessed as increase in CYP3A4 gene expression at 1 mM incubated for 24 hrs by RT-PCR analysis; assay type: cell-based; conditions: 1000 µM; in short: as §4
SMILES,EC50 ([6]; read-out: EC50) [nM],Ratio [7],Activity [9],other results
Clc1ccc(-c2nc3occn3c2/C=N/OCc2ccc(Cl)c(Cl)c2)cc1,410,10,,Activity [1]: Dose-dependent effect; Activity [2]: Non-Toxic; Activity [3]: Active; EC50 [4]: 1300 nM; Activity [5]: Active; Ratio [8]: 1.3
Clc1ccc(CO/N=C/c2c(-c3cccc4ccccc34)nc3sccn23)cc1Cl,940,2.3,Toxic,
Clc1ccc(CO/N=C/c2c(-c3ccc4ccccc4c3)nc3occn23)c(Cl)c1,1500,2.3,Toxic,
FC(F)(F)c1ccc(CO/N=C/c2c(-c3ccc4ccccc4c3)nc3occn23)cc1,470,6,,Activity [2]: Non-Toxic; EC50 [4]: 2000 nM; Ratio [8]: 0.85
CC(C)(C)c1ccc(-c2nc3sccn3c2/C=N/OCc2ccc(Cl)c(Cl)c2)cc1,2400,0.83,Toxic,
Clc1ccccc1CO/N=C/c1c(-c2ccc3ccccc3c2)nc2occn12,1100,3.5,Toxic,
FC(F)(F)c1ccc(-c2nc3sccn3c2/C=N/OCc2ccc(Cl)c(Cl)c2)cc1,880,2.6,Toxic,
Cc1ccc(-c2nc3sccn3c2/C=N/OCc2ccc(Cl)c(Cl)c2)cc1,490,5.5,Toxic,
Clc1ccc(CO/N=C/c2c(-c3ccc(C4CCCCC4)cc3)nc3sccn23)cc1Cl,> 100000,< 0.03,Toxic,
Clc1ccc(CO/N=C/c2c(-c3ccc4ccccc4c3)nc3sccn23)cc1Cl,380,6.1,Toxic,
CC1(C)CCC(C)(C)c2cc(-c3nc4sccn4c3/C=N/OCc3ccc(Cl)c(Cl)c3)ccc21,,,Toxic,EC50 [4]: 3600 nM; EC50 ([6]; hepg2): Not Active; Ratio [8]: 0.64
Clc1ccc(CO/N=C/c2c(-c3ccc4ccccc4c3)nc3occn23)cc1,990,4.2,Toxic,
Clc1ccc(CO/N=C/c2c(-c3ccccc3)nc3sccn23)cc1Cl,580,4,Toxic,
COc1ccc(-c2nc3sccn3c2/C=N/OCc2ccc(Cl)c(Cl)c2)cc1,490,4.9,Toxic,
Clc1ccc(CO/N=C/c2c(-c3ccc4ccccc4c3)nc3occn23)cc1Cl,370,10,,Activity [1]: Dose-dependent effect; Activity [10]: Active; Activity [2]: Non-Toxic; Activity [11]: Dose-dependent effect; EC50 [4]: 5900 nM; Activity [5]: Active; Ratio [8]: 0.37
Clc1cccc(-c2nc3sccn3c2/C=N/OCc2ccc(Cl)c(Cl)c2)c1,1100,2.1,Toxic,
CC(C)c1ccc(-c2nc3sccn3c2/C=N/OCc2ccc(Cl)c(Cl)c2)cc1,590,5.1,Toxic,
Fc1c(F)c(F)c(CO/N=C/c2c(-c3ccc4ccccc4c3)nc3occn23)c(F)c1F,1700,1.8,Toxic,
CC(C)(C)c1ccc(CO/N=C/c2c(-c3ccc4ccccc4c3)nc3occn23)cc1,7900,0.29,Toxic,
Clc1ccc(CO/N=C/c2c(-c3ccc(-c4ccccc4)cc3)nc3sccn23)cc1Cl,,,Toxic,EC50 [4]: 57000 nM; EC50 ([6]; hepg2): Not Active; Ratio [8]: 0.06
Clc1ccc(CO/N=C/c2c(-c3ccc(Br)cc3)nc3sccn23)cc1Cl,480,5,Toxic,
Fc1ccc(-c2nc3sccn3c2/C=N/OCc2ccc(Cl)c(Cl)c2)cc1,670,3.9,Toxic,
C(=N\OCc1ccccc1)/c1c(-c2ccc3ccccc3c2)nc2occn12,840,5.2,,Activity [2]: Non-Toxic; EC50 [4]: 7300 nM; Ratio [8]: 1
COc1ccc(CO/N=C/c2c(-c3ccc4ccccc4c3)nc3occn23)cc1,4400,0.75,Toxic,
CCc1nc2sccn2c1/C=N/OCc1ccc(Cl)c(Cl)c1,2600,1.4,Toxic,
C(=N\OC1Cc2ccccc2C1)/c1c(-c2ccc3ccccc3c2)nc2occn12,980,3.8,Toxic,
N#Cc1ccc(-c2nc3sccn3c2/C=N/OCc2ccc(Cl)c(Cl)c2)cc1,3400,0.65,Toxic,
C(=N\OCc1ccc(Oc2ccccc2)cc1)/c1c(-c2ccc3ccccc3c2)nc2occn12,,,Toxic,EC50 [4]: 1100 nM; EC50 ([6]; hepg2): Not Active; Ratio [8]: 1.6
Clc1ccc(-c2nc3sccn3c2/C=N/OCc2ccc(Cl)c(Cl)c2)cc1,,,Toxic,Activity [12]: Active; EC50 [4]: 990 nM
CCC1(c2ccccc2)C(=O)NC(=O)NC1=O [PHENOBARBITAL],,,,Activity [13]: Active; Activity [14]: Active
